Data: ChEMBL document CHEMBL4513216, “Probing the Open Global Health Chemical Diversity Library for Multistage-Active Starting Points for Next-Generation Antimalarials” (ACS Infect Dis, 2020)

Test: Toxicity liver stage against HepG2, at 10uM
Format: cell-based
Design: test concentration 10 uM, cell line HepG2-A16-CD81EGFP
Conditions: human, HepG2-A16-CD81EGFP cells; read-out: INHIBITION
Procedure, shortened: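 Uninfected HepG2-A16-CD81EGFP cells, 3 × 10^3 per well, 1536-well, plated on prespotted compound at 10 μM final, parasite-free screening media added to match infected plates; puromycin 10 μM positive, DMSO 0.5% negative; run in parallel with 48 h PbLuc assay at 37 °C, 5% CO2; viability by CellTiter-Glo luminescence, normalized to controls.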

SMILES | cytotoxicity at 10 µM
CC(C)(C)c1nnnn1CC(=O)N(CCC#N)c1ccccc1 | -14.2%
COC(=O)c1cccc(C(=O)N2CCN(c3cc(Cl)ccc3C)CC2)n1 | 81.2%
Cc1cnc2n(c1=O)CC(C(=O)NCc1ccccc1Cl)CS2 (centres undefined) | -1.74%
COc1ccc(S(=O)(=O)C2CCN(C(=O)c3cc(C)cs3)CC2)cc1 | 3.07%
CC(C)Nc1nc2c(c(NC3CC3)n1)CN(C(=O)c1ccnnc1)CC2 | -0.449%
CCS(=O)(=O)N1Cc2c(Cn3ccnc3)nn(C(C)C)c2C1 | 11.5%
Cc1noc(C)c1CN1CC2(CCCCN2c2cncnc2)CC1=O (centres undefined) | 4.13%
Cc1ncsc1C(=O)N1CC[C@@H]2[C@@H](CC1)OCCN2c1cccnc1 | 9.4%
Cc1cccc(N2CCN(c3ccn4c(=O)[nH]nc4n3)CC2)c1C | 36%
O=C(Nc1ccccc1)c1nn(C2CCS(=O)(=O)C2)c2c1CCCC2 (centres undefined) | -9.75%
Cc1ccc(CN2CCC3(C2)C(=O)N(CC(C)C)c2ccccc23)s1 (centres undefined) | -0.324%
CC1CCC(NC(=O)c2nn(C)cc2Br)CC1 (centres undefined) | -3.76%
Cc1nn(C)c2cnn(Cc3ccc(C(=O)N4CCN(C)CC4)o3)c12 | 14.3%
CC(C)Oc1cccc(CN2CCC(c3n[nH]c4ncccc34)CC2)c1 | -6.15%
Cc1cc(C)c2cc(CNC(C)C)c3nn(C)c(=O)n3c2c1 | -5%
C[C@@]1(O)CCN(Cc2cc[nH]n2)C[C@H]1Oc1cccc(F)c1 | -6.86%
CC(C)(C)c1nccc(N2CCC(OCCN3CCCCC3)C2)n1 (centres undefined) | -53.7%
COc1ccc(CNC(=O)Nc2ccc(S(=O)(=O)C(F)F)cc2)cc1 | 33.6%
CN(CC(=O)NC(C)(C)C)Cc1cccc2c1OCCO2 | -26.5%
CCn1ccnc1CN1CCCC1c1c(C)nn(C)c1OC (centres undefined) | -0.386%
Cc1nc(COc2ccc(OC3CCCCNC3=O)cc2)oc1C (centres undefined) | 15.2%
Cc1cc(C(N)=O)ccc1NC(=O)N1CCN(c2cccs2)CC1 | 10.1%

SMILES | cytotoxicity at 10 µM
COc1cc(C(C)NCc2ncccc2C)ccc1SC(F)F (centres undefined) | -8.47%
CN(Cc1ccc(C#N)cc1)c1ncc(C(N)=O)cc1Cl | 18.5%
Cc1ccc(CNCc2nnc3n2CC(C(F)(F)F)CC3)o1 (centres undefined) | 9.87%
Cc1nc(CN2CCN(C(=O)CCc3cccnc3)CC2)no1 | -8.64%
CCC(CNC(=O)c1cncc(Br)c1)N1CCc2ccccc2C1 (centres undefined) | 13.4%
CCN(C(=O)C1CCC1)C(c1cccnc1)c1ccc2c(c1)CCO2 (centres undefined) | -7.88%
OCC1CCCN1c1cc(NCCc2ccsc2)ncn1 (centres undefined) | 8.51%
Cc1sc2nc(C(F)(F)F)nc(N3CCN(C)CC3)c2c1C | -3.47%
CCSC1(CNc2ncc(Br)cn2)CCOCC1 | -2.72%
COc1ccc(NC(C)=O)cc1OCc1cccnc1 | -23.5%
CCOc1ccc(C(F)(F)F)cc1NCc1nc(C)c(C)o1 | -45.3%
CSCC(CCO)NC(=O)c1cccc(F)c1Cl (centres undefined) | 11.7%
COCCN1CCN(CC(=O)N(C)Cc2ccsc2)CC1 | -153%
CCN(CC)C(=O)N1CCN(C2=NCC(C)S2)CC1 (centres undefined) | -148%
Cc1ccc(CNCc2cccc3cn[nH]c23)c(OC2CCOC2)c1 (centres undefined) | 9.6%
COCc1nc(CNc2cccc(-c3nc(C)c(C)o3)c2)cs1 | 5.11%
O=C(COCC1CC1)N1CCSCC1 | -21.2%
CC1CN(C)CCN1C(=O)c1cnn(-c2ccc(Cl)cc2)c1 (centres undefined) | -22.7%
Clc1ccc(CN2CCc3c(ncn3C3CC3)C2)c2ncccc12 | 14%
CSC1(CNC(=O)NC(C)c2ccc(F)c(F)c2)CCOCC1 (centres undefined) | 1.71%
CS(=O)(=O)CCC(=O)NC1(c2cccc(C(F)(F)F)c2)CCC1 | -40.1%
Cc1cnc(CN(Cc2cccc(O)c2)CC2CC2)cn1 | 16.7%

SMILES | cytotoxicity at 10 µM
COc1c(C2CCCN2Cc2cn3ccsc3n2)c(C)nn1C (centres undefined) | -51.2%
Cc1ncc(CNCC(=O)NC2CCCCC2)n1-c1ccccc1 | -4.75%
CN(C(=O)C(c1c(F)cccc1Cl)N(C)C)c1nccs1 (centres undefined) | -58%
CN(C)C(=O)N1CCC(c2nc3ccc(-c4ccccc4)cn3n2)CC1 | 5.9%
COCC(=O)N1CCC2(C1)c1ccccc1S(=O)(=O)N2C (centres undefined) | 3.57%
CCS(=O)(=O)N1CCc2c(COCc3ccncc3)cncc2C1 | -84.1%
CS(=O)(=O)NCc1nnc2n1CCN(Cc1ccncc1)C2 | -73.6%
Cc1nc(CN2C[C@@H]3CN(C(=O)c4ccoc4C)C[C@@H]3C2=O)cs1 | -76.8%
CCCNC(=O)c1cc(-c2cnc(N3CCCC3)nc2)cn1C | -54.6%
COCC(=O)N1CCC2(CC1)CN(c1ccsc1)C(=O)CO2 | -75.6%
O=C(NC1CCC1)C1=NOC2(CCN(Cc3ccco3)C2)C1 (centres undefined) | -80.6%
CC(C)NC(=O)N1CCC2(CC(=O)N(c3cccc(C#N)c3)C2)C1 (centres undefined) | 5.66%
OC[C@H]1CCCN1c1nccc(-c2cncnc2C2CCCCC2)n1 | 0.0815%
O=C(NCc1ccco1)N1CCC(n2cc(-c3ccccn3)nn2)CC1 | 16.9%
COCCN(CCOC)c1nc2c(s1)c(C)nn2C | -40.5%
COCCN1CCC(CNC(=O)Nc2ccc(SC(F)(F)F)cc2)C1 (centres undefined) | -11.6%
O=C(O)[C@@H]1CN(C(=O)c2ccc(F)c(F)c2)C[C@H]1c1cccc(F)c1 | -113%
CC(=O)N[C@@H]1CN(C2CCN(c3cccc(C)c3C)CC2)C[C@H]1C(C)C | -11.7%
C=C(C)COc1cccc(CNC(CC)c2ccnn2C)c1 (centres undefined) | -4.21%
COc1ccc(-c2nccn2C[C@@H]2CCCN3CCCC[C@H]23)cc1 | 4.71%
CC(C)C1CN(S(=O)(=O)N2CCCC2)CCCN1Cc1ccc(F)cc1 (centres undefined) | 7.2%
CCC(CC)NCC(c1ccccn1)N1CCOCC1 (centres undefined) | -44.8%

SMILES | cytotoxicity at 10 µM
CCc1nccn1CCC(=O)N1CCN(c2ccccc2C)CC1C (centres undefined) | 11%
CC(C)CN1CCc2[nH]cnc2C12CCN(C(=O)c1ccnn1C)CC2 | -4.77%
CCc1cc(CN(C)C(=O)C2CC(=O)N(c3cccc(O)c3)C2)on1 (centres undefined) | -1.72%
Cc1cnn(CCCn2ncc(N3CCC(CN)C3)cc2=O)c1 (centres undefined) | -48.2%
Cc1nsc(NC(=O)N2CCCCC2CCO)n1 (centres undefined) | -45.7%
CN1CCN(CCCNCc2cc(O)c3cc(F)ccc3n2)CC1 | -45.4%
CCc1nccn1CCCNc1nccc(-c2c(C)nn(C)c2C)n1 | 2.96%
Cc1ccc2nc(C)cc(C(=O)N[C@H]3COC[C@@H]3N3CCOCC3)c2c1 | -42.2%
COc1ccc(Oc2ncccc2C(F)(F)F)cc1CN1CCCC1 | 4.22%
COc1cccc2c1OCC(C(=O)NCCc1nnc(C)s1)C2 (centres undefined) | -42.1%
Cc1cc(C(=O)NCCC(C)C)ccc1NS(C)(=O)=O | 7.04%
CN(C)S(=O)(=O)c1csc(C(=O)N2CCSCC2)c1 | -51.6%
O=C(Cc1nc(-c2ccncc2)n[nH]1)NCCCN1CCOCC1 | -1.8%
Cc1c[nH]c(CN2CCCn3nc(CNS(C)(=O)=O)cc3C2)n1 | 1.79%
COCCN(CC1CC1)c1nc(CCN)nc2sc(C)c(C)c12 | 0.956%
CC(=O)c1c(C)nn(CC(=O)N2CCCC2c2ccc(C(N)=O)s2)c1C (centres undefined) | 1.16%
COc1cccc(C(=O)N2CCCC(C(=O)CCc3ccccc3)C2)c1 (centres undefined) | -20%
CC(C)c1cc(NCC(C)N2CCCC2)n2nccc2n1 (centres undefined) | -12.4%
CSCC(=O)N1CCC2(CC1)c1ccccc1CC2O (centres undefined) | -19.8%
CN1CCC(Oc2ccc(NC(=O)c3cccc(Cl)c3)cc2)CC1 | -8.45%
Cc1ccccc1-c1cc(C(=O)N2CCCC(n3ccnc3C)C2)[nH]n1 (centres undefined) | 14.3%
Cc1cccc(NC(=O)c2[nH]nc(C(C)C)c2Br)n1 | -2.95%

SMILES | cytotoxicity at 10 µM
O=C(Cc1ccc(F)c(Br)c1)N1CCN(CCO)CC1 | -11.5%
CCc1nccn1C1CCCN(C(=O)c2cnc3onc(C)c3c2)C1 (centres undefined) | -15.9%
Cc1nn(-c2ccccc2)cc1C(=O)N1CCCC(n2cccn2)C1 (centres undefined) | 1.3%
CC(=O)N(Cc1noc(C)n1)C1CCN(Cc2ccon2)C1 (centres undefined) | 4.74%
CC1(C)CC(N(Cc2ccccc2)Cc2cccnc2)CC(C)(C)N1 | 2.67%
Cc1cccc(N2CC[C@H]3[C@H](CO[C@@H]3CN(C)Cc3ccco3)C2)n1 | 13.8%
c1ccc(N2CC[C@@H]3CN(Cc4ccncc4)CCO[C@@H]3C2)cc1 | 9.49%
Cc1ccc2c(n1)N(Cc1cccnc1)CCN(C1CCOCC1)C2 | -71.6%
COc1cccc(CN(Cc2ccco2)Cc2cnc(C)n2C)c1 | 3.65%
CS(=O)(=O)NC[C@]12COC[C@H]1CN(CCc1ccccc1)C2 | 12.3%
C1CCC(CO[C@@H]2CC[C@H]3[C@H]2OCCN3CC2CCOCC2)C1 | 11.4%
Cc1cc(C)cc(CN2C[C@@H]3OCCN(CC(=O)N(C)C)[C@@H]3C2)c1 | -92.9%
CS(=O)(=O)N1C[C@@H]2COC[C@]2(CN2CCOCC2)C1 | 0.472%
O=C(c1cccc(Cl)c1)N1CC[C@H]2[C@H]1CCN2CC1CC1 | -75%
CN1CCN(S(=O)(=O)c2cccc(F)c2)Cc2cccnc21 | -110%
Cc1nc(CN2CCCn3cnc(COC(C)C)c3C2)cs1 | -73.4%
Cc1n[nH]cc1CNCc1cccc(OCC(F)(F)F)c1 | 2.75%
Cc1cc(CN2C[C@@H](C)[C@@]3(CCN(C)C3=O)C2)oc1C | 8.34%
Cc1cccc(C(=O)N2CC[C@@H]3[C@H]2CCC(=O)N3c2ccccc2)n1 | -94.8%
COc1ccc(C(=O)N2Cc3cc(C)ccc3OCC2CN(C)C)cc1 (centres undefined) | -14.5%
CC(C)CNC(=O)[C@H]1C[C@H]2CN(Cc3cccnc3)C[C@@H]1O2 | -1.16%
